ChEMBL document CHEMBL3826892, “Second-Generation Phenylthiazole Antibiotics with Enhanced Pharmacokinetic Properties” (J Med Chem, 2016)
≈ marks a conversion by molar mass, not a printed value.

Key:
Staphylococcus aureus [1] = assay: Antimicrobial activity against methicillin-resistant Staphylococcus aureus RCMB 2658 clinical isolate after 20 hrs by broth microdilution method; format: functional; details: RCMB 2658, 20 h
How it was run: (§1)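 CLSI broth microdilution in cation-adjusted Mueller Hinton broth. Compounds were serially diluted in triplicate and plates held at 37 °C for 20 h. MIC was taken by eye as the lowest concentration with no visible growth, and the average of the triplicate determinations is reported.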

[2] = Aqueous solubility of the compound in PBS after 2 hrs by turbidity assay; format: physicochemical
How it was run: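 Serial dilutions were made […] and diluted 100-fold into PBS. After 2 h, turbidity was read at 540 nm with pre-addition background subtracted. Turbidity was taken as absorbance > blank mean + 3 SD. Solubility limit is the highest concentration with no turbidity.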

HaCaT [3] = assay: Cytotoxicity against human HaCaT cells assessed as cell viability up to 16 ug/ml after 2 hrs by MTS assay; format: cell-based
How it was run: (§2)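 HaCaT keratinocytes were grown in DMEM with 10% FBS at 37 °C, 5% CO₂. They were exposed in triplicate to 8–256 μg/mL for 2 h, then MTS was added. Background-corrected absorbance was expressed as % viability relative to a DMSO vehicle control.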

Staphylococcus aureus [4] = assay: Bactericidal activity against methicillin-resistant Staphylococcus aureus USA300 assessed as time required to reduce bacterial inoculum to zero colony forming units at 3 times MIC by time kill assay; format: functional
How it was run: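 Samples taken at 2, 4, 6, 8, 10, 12 and 24 h were serially diluted in PBS and plated on trypticase soy agar. Viable CFU/mL were counted after at least 16 h at 37 °C.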

Enterococcus faecium [5] = assay: Antimicrobial activity against vancomycin-resistant Enterococcus faecium ATCC 700221 after 20 hrs by broth microdilution method; format: functional; details: ATCC 700221, 20 h; how it was run: as §1
Staphylococcus aureus [6] = assay: Antimicrobial activity against methicillin-resistant Staphylococcus aureus NRS119 clinical isolate after 20 hrs by broth microdilution method; format: functional; details: NRS119, 20 h; how it was run: as §1
Staphylococcus aureus [7] = assay: Bactericidal activity against methicillin-resistant Staphylococcus aureus USA400 NRS123 clinical isolate after 20 hrs by broth microdilution method; format: functional; details: USA400 NRS123, 20 h
Staphylococcus aureus [8] = assay: Bactericidal activity against vancomycin-resistant Staphylococcus aureus 10 clinical isolate after 20 hrs by broth microdilution method; format: functional; details: isolate 10, 20 h
Staphylococcus aureus [9] = assay: Antimicrobial activity against methicillin-resistant Staphylococcus aureus USA400 NRS123 clinical isolate after 20 hrs by broth microdilution method; format: functional; details: USA400 NRS123, 20 h; how it was run: as §1
Staphylococcus aureus [10] = assay: Bactericidal activity against methicillin-sensitive Staphylococcus aureus NRS72 clinical isolate after 20 hrs by broth microdilution method; format: functional; details: NRS72, 20 h
Staphylococcus aureus [11] = assay: Antimicrobial activity against methicillin-resistant Staphylococcus aureus USA100 NRS382 clinical isolate after 20 hrs by broth microdilution method; format: functional; details: USA100 NRS382, 20 h; how it was run: as §1
Staphylococcus aureus [12] = assay: Bactericidal activity against methicillin-resistant Staphylococcus aureus NRS119 clinical isolate after 20 hrs by broth microdilution method; format: functional; details: NRS119, 20 h
Staphylococcus aureus [13] = assay: Bactericidal activity against methicillin-resistant Staphylococcus aureus USA300 NRS384 clinical isolate after 20 hrs by broth microdilution method; format: functional; details: USA300 NRS384, 20 h
Staphylococcus aureus [14] = assay: Bactericidal activity against methicillin-resistant Staphylococcus aureus USA100 NRS382 clinical isolate after 20 hrs by broth microdilution method; format: functional; details: USA100 NRS382, 20 h
Staphylococcus aureus [15] = assay: Antimicrobial activity against methicillin-resistant Staphylococcus aureus USA300 NRS384 clinical isolate after 20 hrs by broth microdilution method; format: functional; details: USA300 NRS384, 20 h; how it was run: as §1
Staphylococcus aureus [16] = assay: Bactericidal activity against methicillin-resistant Staphylococcus aureus USA200 NRS383 clinical isolate after 20 hrs by broth microdilution method; format: functional; details: USA200 NRS383, 20 h
Enterococcus faecium [17] = assay: Bactericidal activity against vancomycin-resistant Enterococcus faecium ATCC 700221 after 20 hrs by broth microdilution method; format: functional; details: ATCC 700221, 20 h
Staphylococcus aureus [18] = assay: Antimicrobial activity against vancomycin-resistant Staphylococcus aureus 10 clinical isolate after 20 hrs by broth microdilution method; format: functional; details: isolate 10, 20 h; how it was run: as §1
Staphylococcus aureus [19] = assay: Antimicrobial activity against methicillin-resistant Staphylococcus aureus USA200 NRS383 clinical isolate after 20 hrs by broth microdilution method; format: functional; details: USA200 NRS383, 20 h; how it was run: as §1
Staphylococcus aureus [20] = assay: Antimicrobial activity against methicillin-sensitive Staphylococcus aureus NRS72 clinical isolate after 20 hrs by broth microdilution method; format: functional; details: NRS72, 20 h; how it was run: as §1
[21] = Total AUC in Sprague-Dawley rat plasma at 50 mg/kg administered via oral gavage measured 24 hrs post dose by LC/MS/MS analysis; format: ADME, organism-based; design: dose 50 mg/kg, route oral, time AUCmax
How it was run: (§3)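 Male naive Sprague-Dawley rats (n = 3) received a single 50 mg/kg oral gavage dose in 5% ethanol, 45% PEG 400, 50% water. Blood was collected into EDTA-K2 tubes over 24 h post dose. Plasma was protein-precipitated with acetonitrile and parent was quantified by LC/MS/MS to derive PK parameters.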

Rattus norvegicus [22] = assay: Elimination rate constant in Sprague-Dawley rat plasma at 50 mg/kg administered via oral gavage by LC/MS/MS analysis; format: ADME, organism-based; details: in vivo; how it was run: as §3
[23] = Mean residence time in Sprague-Dawley rat plasma at 50 mg/kg administered via oral gavage measured 24 hrs post dose by LC/MS/MS analysis; format: ADME, organism-based; how it was run: as §3
[24] = Efflux ratio of apparent permeability from basolateral to apical side over apical to basolateral side in human Caco2 cells after 2 hrs by LC/MS/MS analysis; format: ADME, cell-based; details: Caco-2
How it was run: (§4)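 Caco-2 cells were grown and differentiated for 3 weeks, fed every 2 days. Compound was added to the apical or basolateral side and measured on the opposite side after 2 h by LC/MS/MS. Apical buffer was pH 6.5 transport buffer (glucose, 10 mM HEPES, HBSS) with 100 μM Lucifer yellow; basolateral buffer was pH 7.4. Lucifer yellow fluorescence checked monolayer integrity. Papp = (dQ/dt)/C₀A; efflux ratio = Papp(B→A)/Papp(A→B).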

[25] = Apparent permeability across basolateral to apical side in human Caco2 cells at pH 7.4 after 2 hrs by LC/MS/MS analysis; details: Caco-2, pH 7.4
[26] = Tmax in Sprague-Dawley rat plasma at 50 mg/kg administered via oral gavage measured 24 hrs post dose by LC/MS/MS analysis; format: ADME, organism-based; how it was run: as §3
[27] = AUClast in Sprague-Dawley rat plasma at 50 mg/kg administered via oral gavage measured 24 hrs post dose by LC/MS/MS analysis; format: ADME, organism-based; design: dose 50 mg/kg, time 0 - last, route oral; how it was run: as §3
Rattus norvegicus [28] = assay: Half life in Sprague-Dawley rat plasma at 50 mg/kg administered via oral gavage measured 24 hrs post dose by LC/MS/MS analysis; format: ADME, organism-based; details: in vivo; how it was run: as §3
[29] = Apparent permeability across apical to basolateral side in human Caco2 cells at pH 6.5 after 2 hrs by LC/MS/MS analysis; format: ADME, cell-based; details: Caco-2, pH 6.5; how it was run: as §4
[30] = Cmax in Sprague-Dawley rat plasma at 50 mg/kg administered via oral gavage measured 24 hrs post dose by LC/MS/MS analysis; format: ADME, organism-based; design: dose 50 mg/kg, route oral; how it was run: as §3
[31] = Ratio of non toxic dose for cytotoxicity against human HaCaT cells to MIC for methicillin-resistant Staphylococcus aureus RCMB 2658 clinical isolate; format: toxicity, cell-based
How it was run: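 HaCaT keratinocytes in DMEM with 10% FBS at 37 °C, 5% CO2, exposed for 2 h to 8–256 μg/mL, then MTS read-out. Viability is given as a percentage of the DMSO control, in triplicate. The highest non-toxic concentration is divided by the MRSA MIC.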

HaCaT [32] = assay: Cytotoxicity against human HaCaT cells assessed as cell viability up to 64 ug/ml after 2 hrs by MTS assay; format: cell-based; how it was run: as §2

## Cc1nc(-c2ccc(C3=CCC(C)C3)cc2)sc1-c1ccnc(N)n1 (stereo not drawn)
Staphylococcus aureus [1]
  MIC: 3.8 µg/mL (≈ 10.9 µM)

## CCCCc1ccc(-c2nc(C)c(-c3ccnc(-c4cccnc4)n3)s2)cc1
Staphylococcus aureus [1]
  MIC: 17.2 µg/mL (≈ 44.5 µM)

## Cc1nc(-c2ccc(-c3ccco3)cc2)sc1-c1ccnc(N)n1
Staphylococcus aureus [1]
  MIC: 8.7 µg/mL (≈ 26 µM)
[2]
  solubility kinetic at 2 h: 14 µM (≈ 4.68 µg/mL)

## CCCCc1ccc(-c2nc(C)c(-c3ccnc(NC#N)n3)s2)cc1
Staphylococcus aureus [1]
  MIC: 18.7 µg/mL (≈ 53.5 µM)

## CCCCc1ccc(-c2nc(C)c(-c3ccnc(N=C(N(C)C)N(C)C)n3)s2)cc1
Staphylococcus aureus [1]
  MIC: > 25 µg/mL

## Cc1nc(-c2ccc(I)cc2)sc1-c1ccnc(N)n1
Staphylococcus aureus [1]
  MIC: > 25 µg/mL

## Cc1nc(-c2ccc(/C=C/C3CCCCC3)cc2)sc1-c1ccnc(N)n1
Staphylococcus aureus [1]
  MIC: 3.12 µg/mL (≈ 8.29 µM)

## CCCCc1ccc(-c2nc(C)c(-c3ccnc(N4CCCC4)n3)s2)cc1
Staphylococcus aureus [1]
  MIC: > 25 µg/mL

## CCCCc1ccc(-c2nc(C)c(/C(C)=N/NC(=N)N)s2)cc1
HaCaT [3]
  Activity: Non-toxic
Staphylococcus aureus [1]
  MIC: 4.8 µg/mL (≈ 14.6 µM)
Staphylococcus aureus [4]
  Time: 6 h

## Cc1nc(-c2ccc(/C3=C/CCCCCC3)cc2)sc1-c1ccnc(N)n1
Staphylococcus aureus [1]
  MIC: 5.6 µg/mL (≈ 14.9 µM)

## Cc1nc(-c2ccc(C3=CCCCCC3)cc2)sc1-c1ccnc(N)n1
Staphylococcus aureus [1]
  MIC: 3.12 µg/mL (≈ 8.61 µM)

## CC(=O)NC[C@H]1CN(c2ccc(N3CCOCC3)c(F)c2)C(=O)O1 [LINEZOLID]
Enterococcus faecium [5]
  MIC: 1 µg/mL (≈ 2.96 µM)
Staphylococcus aureus [6]
  MIC: 32 µg/mL (≈ 94.9 µM)
Staphylococcus aureus [7]
  MBC: 16 µg/mL (≈ 47.4 µM)
Staphylococcus aureus [8]
  MBC: 2 µg/mL (≈ 5.93 µM)
Staphylococcus aureus [9]
  MIC: 1 µg/mL (≈ 2.96 µM)
Staphylococcus aureus [10]
  MBC: 2 µg/mL (≈ 5.93 µM)
Staphylococcus aureus [11]
  MIC: 1 µg/mL (≈ 2.96 µM)
Staphylococcus aureus [12]
  MBC: > 64 µg/mL
Staphylococcus aureus [13]
  MBC: 4 µg/mL (≈ 11.9 µM)
Staphylococcus aureus [14]
  MBC: 8 µg/mL (≈ 23.7 µM)
Staphylococcus aureus [15]
  MIC: 1 µg/mL (≈ 2.96 µM)
Staphylococcus aureus [16]
  MBC: 32 µg/mL (≈ 94.9 µM)
Enterococcus faecium [17]
  MBC: 32 µg/mL (≈ 94.9 µM)
Staphylococcus aureus [18]
  MIC: 1 µg/mL (≈ 2.96 µM)
Staphylococcus aureus [19]
  MIC: 1 µg/mL (≈ 2.96 µM)
Staphylococcus aureus [20]
  MIC: 1 µg/mL (≈ 2.96 µM)

## Cc1nc(-c2ccc(/C=C/C3CCCC3)cc2)sc1-c1ccnc(N)n1
Staphylococcus aureus [1]
  MIC: 3.12 µg/mL (≈ 8.61 µM)

## CCCCc1ccc(-c2nc(C)c(-c3ccnc(NN)n3)s2)cc1
Enterococcus faecium [5]
  MIC: 2 µg/mL (≈ 5.89 µM)
[21]
  AUC at 24 h: 100000 ng·h/mL
Rattus norvegicus [22]
  Kel: 0.19 h⁻¹
Staphylococcus aureus [6]
  MIC: 2 µg/mL (≈ 5.89 µM)
Staphylococcus aureus [7]
  MBC: 2 µg/mL (≈ 5.89 µM)
[23]
  MRT: 7.74 h
[24]
  efflux ratio at 2 h: 1.8
Staphylococcus aureus [8]
  MBC: 2 µg/mL (≈ 5.89 µM)
[25]
  Papp B→A at 2 h: 2.8 ×10⁻⁶ cm/s
Staphylococcus aureus [1]
  MIC: 0.4 µg/mL (≈ 1.18 µM)
[26]
  Tmax: 4.67 h
[27]
  AUC(0-t) at 24 h: 83200 ng·h/mL
Staphylococcus aureus [9]
  MIC: 2 µg/mL (≈ 5.89 µM)
Staphylococcus aureus [10]
  MBC: 8 µg/mL (≈ 23.6 µM)
Staphylococcus aureus [11]
  MIC: 2 µg/mL (≈ 5.89 µM)
Staphylococcus aureus [12]
  MBC: 2 µg/mL (≈ 5.89 µM)
Staphylococcus aureus [13]
  MBC: 2 µg/mL (≈ 5.89 µM)
Staphylococcus aureus [14]
  MBC: 4 µg/mL (≈ 11.8 µM)
Staphylococcus aureus [15]
  MIC: 2 µg/mL (≈ 5.89 µM)
Staphylococcus aureus [16]
  MBC: 2 µg/mL (≈ 5.89 µM)
Staphylococcus aureus [4]
  Time: 2 h
[2]
  solubility kinetic at 2 h: 55 µM (≈ 18.7 µg/mL)
Rattus norvegicus [28]
  t1/2: 8.24 h
Enterococcus faecium [17]
  MBC: 8 µg/mL (≈ 23.6 µM)
Staphylococcus aureus [18]
  MIC: 1 µg/mL (≈ 2.95 µM)
Staphylococcus aureus [19]
  MIC: 2 µg/mL (≈ 5.89 µM)
Staphylococcus aureus [20]
  MIC: 2 µg/mL (≈ 5.89 µM)
[29]
  Papp A→B at 2 h: 1.6 ×10⁻⁶ cm/s
[30]
  Cmax: 9330 ng/mL
[31]
  selectivity ratio: 160
HaCaT [32]
  Activity: Non-toxic

## CCCCc1ccc(-c2nc(C)c(-c3ccnc(NC(N)=S)n3)s2)cc1
Staphylococcus aureus [1]
  MIC: > 25 µg/mL
